Calls of active or inactive are those of the source. No cut-off for these calls is given here.
Key:
[1] = Protein binding in cell-culture media with rat plasma at 3 uM; assay type: ADME, cell-free; conditions: read-out: PB (converted)
In short: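 Compound at 3 μM was added to triplicate samples and incubated 1 h at 37°C. Samples were centrifuged through a 30,000-MW filter (1,500 × g, 15 min, 4°C). Percent bound was calculated from compound concentrations in the filtrate and retentate.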

Osteoclast [2] = experiment: Inhibition of human osteoclast attachment to plastic surface assessed cells per cm2 of plastic at 3 uM after 3 days by immunocytochemistry (reference value: 9723 +/- 1380 cells/cm2 of plastic); assay type: functional
In short: (§1)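 Human PBMCs from a healthy volunteer (5 × 10^5 cells in MEM/10% FCS) were seeded on plastic coverslips with RANKL and CSF-1 (30 ng/ml each) for 10 days, with medium changed every 3 days. Compound was added on day 10 (0.1% DMSO final). On day 13, total cells on the coverslips were counted by immunocytochemistry. Data are mean ± SEM.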

HUVEC [3] = experiment: Growth inhibition of VEGF-stimulated HUVEC after 3 days by spectrophotometry; assay type: cell-based; conditions: Homo sapiens, 72 h
In short: (§2)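 Cells cultured so that added serum or growth factor gave linear growth. Compound tested as a 10- to 12-point dose-response with a top concentration of 20 μM.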

PBMC [4] = experiment: Effect on LPS-induced IL-6 production in human PBMC at 0.03906 to 20 uM preincubated for 30 mins before LPS stimulation measured after 20 hrs by ELISA; assay type: functional, cell-based
Mus musculus [5] = experiment: Inhibition of LPS-stimulated TNF production in mouse at 40 mg/kg, po administered 0.5 hr before LPS challenge measured […] after LPS challenge; assay type: functional
PBMC [6] = experiment: Effect on LPS-induced TNF production in human PBMC at 0.03906 to 20 uM preincubated for 30 mins before LPS stimulation measured after 20 hrs by ELISA; assay type: functional, cell-based
HUVEC [7] = experiment: Growth inhibition of bFGF-stimulated HUVEC after 3 days by spectrophotometry; assay type: cell-based; conditions: Homo sapiens, 72 h; in short: as §2
Rattus norvegicus = species on record: Rattus norvegicus; experiment: Inhibition of PTH-induced Wistar rat fetal long bone degradation assessed as labeled 45Ca release in to media at 1 to 10 uM after 48 hrs by liquid scintillation spectrometry; assay type: functional
In short: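 Fetal rat long bones preloaded with 45CaCl2 and incubated for 24 h. PTH and compound then added; release of labelled calcium into the medium measured 48 h later.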

Mus musculus [8] = experiment: Inhibition of LPS-stimulated TNF production in CSF-1 primed mouse at 40 mg/kg, po administered 4.5 hr before LPS challenge and CSF-1 priming measured […] after LPS challenge; assay type: functional
HFF = experiment: Growth inhibition of serum-stimulated HFF after 3 days by spectrophotometry; assay type: cell-based; conditions: Homo sapiens, 72 h; in short: as §2
Mus musculus [9] = experiment: Toxicity in mouse M-NFS-60 cells allografted CD-1 nude mouse assessed as effect on body weight at 20 to 80 mg/kg, po BID starting 1 hr before challenge for 4 days; assay type: organism-based; set-up: dose 20-80 mg/kg, route oral; conditions: in vivo
In short: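 Female CD-1 nude mice (22-26 g) received 1 × 10^7 M-NFS-60 cells in PBS i.p. Oral dosing b.i.d. in 0.5% HPMC/0.1% Tween 80 began 1 h before cell injection. Body weight was taken at kill on day 4.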

Mus musculus [10] = experiment: Inhibition of LPS-stimulated TNF production in mouse at 20 to 80 mg/kg, po administered 4.5 hr before LPS challenge and measured […] after LPS challenge; assay type: functional, organism-based
Monocyte = experiment: Inhibition of LPS-stimulated growth of freshly isolated human monocytes at 1 uM preincubated for 30 mins before inducer addition measured after 5 days by WST-1 method; assay type: functional; conditions: read-out: GI
Mus musculus [11] = experiment: Inhibition of LPS-stimulated IL-6 production in mouse at 40 mg/kg, po administered 4.5 hr before LPS challenge measured […] after LPS challenge; assay type: functional
Mus musculus [12] = experiment: Inhibition of LPS-stimulated TNF production in mouse at 40 mg/kg, po administered 4.5 hr before LPS challenge measured […] after LPS challenge; assay type: functional
Mus musculus [13] = experiment: Increase in LPS-stimulated IL-6 production in mouse at 40 mg/kg, po administered 4.5 hr before LPS challenge measured […] after LPS challenge
[14] = molecular target: T1, Protein kinase C zeta type (Homo sapiens, UniProt Q05513); experiment: Inhibition of human His-tagged PKCz using biotin-(amino hexanoic acid)-FKLKRKGSFKKFA-CONH2 as substrate after 40 mins by scintillation proximity assay
T1 sequence (Q05513 whole entry): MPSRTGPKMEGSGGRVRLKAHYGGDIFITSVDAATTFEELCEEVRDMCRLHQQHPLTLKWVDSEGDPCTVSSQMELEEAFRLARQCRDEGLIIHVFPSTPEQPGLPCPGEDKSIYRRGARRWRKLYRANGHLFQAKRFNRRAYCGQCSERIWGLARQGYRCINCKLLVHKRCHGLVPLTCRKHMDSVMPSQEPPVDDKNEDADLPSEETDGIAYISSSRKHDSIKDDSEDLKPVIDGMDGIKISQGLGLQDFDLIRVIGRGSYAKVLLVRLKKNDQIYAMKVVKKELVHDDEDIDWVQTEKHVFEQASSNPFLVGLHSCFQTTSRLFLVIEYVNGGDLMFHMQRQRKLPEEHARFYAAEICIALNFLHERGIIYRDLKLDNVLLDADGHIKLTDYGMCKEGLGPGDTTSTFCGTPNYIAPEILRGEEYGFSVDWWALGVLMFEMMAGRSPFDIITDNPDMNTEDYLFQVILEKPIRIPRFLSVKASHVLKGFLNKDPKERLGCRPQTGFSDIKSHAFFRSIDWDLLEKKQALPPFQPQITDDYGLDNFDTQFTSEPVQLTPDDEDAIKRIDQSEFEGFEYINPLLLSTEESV
In short: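 Catalytic domains of the human kinases were expressed, isolated and assayed with ATP and the appropriate substrate. Compound was tested as a 10- to 12-point dose-response up to a maximal 20 μM.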

Osteoclast [15] = experiment: Inhibition of human osteoclast degradation of bone assessed as reduction in 23C6(+) cells with more than 3 nuclei per cm2 of bone at 3 uM after 3 days by immunocytochemistry (reference value: 854 +/- 122 cells/cm2 of bone); assay type: functional
Osteoclast [16] = experiment: Inhibition of human osteoclast attachment to plastic surface assessed cells per cm2 of plastic at 10 uM after 3 days by immunocytochemistry (reference value: 9723 +/- 1380 cells/cm2 of plastic); assay type: functional; in short: as §1
Osteoclast [17] = experiment: Inhibition of human osteoclast degradation of bone assessed as reduction in actin ring formation per cm2 of bone at 1 uM after 3 days by immunocytochemistry (reference value: 1546 +/- 232 /cm2 of bone); assay type: functional
[18] = Cmax in mouse at 80 mg/kg, po; assay type: ADME, organism-based; set-up: dose 80 mg/kg, route oral; conditions: in vivo
In short: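 Female mice given single oral doses (20 or 80 mg/kg) in 0.5% HPMC/0.1% Tween 80. Three mice killed with CO2 per time point; plasma extracted with isopropyl alcohol/acetonitrile, then vortexed, sonicated and centrifuged. Quantified by LC/MS (APCI positive mode, multiple-reaction monitoring) against a standard curve prepared in plasma.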

[19] = tested on: Peritoneal macrophage cell; experiment: Effect on LPS-induced TNF production in mouse intraperitoneal macrophages pretreated with CSF-1 at 0.03906 to 20 uM compound incubated for 30 mins before LPS stimulation measured after 20 hrs by ELISA; assay type: functional, cell-based

In the case of `COc1ccc(COc2ccc(Cc3cnc(N)nc3N)cc2OC)cc1` [GW632580X], the fraction unbound at 3 µM [1] is reported as 0.05, the Activity (Osteoclast [2]) is reported as 3369 /cm2 and the IC50 (HUVEC [3]) is reported as 12 µM. For the same compound, the Activity (PBMC [4]) was “inactive”, the inhibition in vivo at 40 mg/kg (Mus musculus [5]) was 68% and the Activity (PBMC [6]) was “inactive”. For the same compound, the IC50 (HUVEC [7]) was over 10 µM, the inhibition (Rattus norvegicus) was “Active” and the inhibition in vivo at 40 mg/kg (Mus musculus [8]) was 58%. The IC50 (HFF) was over 30 µM, the Activity (Mus musculus [9]) was “Non-toxic” and the inhibition (Mus musculus [10]) was “Active”. For the same compound, the inhibition of growth at 1 µM (Monocyte) was 50%, the inhibition in vivo at 40 mg/kg (Mus musculus [11]) was -28% and the inhibition in vivo at 40 mg/kg (Mus musculus [12]) was 42%. For the same compound, the Activity (Mus musculus [13]) was “Active”, the IC50 [14] was over 24 µM and the Activity (Osteoclast [15]) was 120 /cm2. For the same compound, the Activity (Osteoclast [16]) was 2728 /cm2, the Activity (Osteoclast [17]) was 479 /cm2 and the Cmax [18] was 400 nM. For the same compound, the Activity [19] was “inactive”.
